Data published in article PMC3383389 (Molecular and Biochemical Parasitology, 2012).

How the values were obtained:
TbMCP-1 = target: T1, TbMCP-1 (Trypanosoma brucei, UniProt Q386R0); assay: inhibition of FA-Ala-Lys hydrolysis after pre-incubation; assay type: biochemical; conditions: read-out: % residual activity at 5 μM
T1 sequence (Q386R0 1-503): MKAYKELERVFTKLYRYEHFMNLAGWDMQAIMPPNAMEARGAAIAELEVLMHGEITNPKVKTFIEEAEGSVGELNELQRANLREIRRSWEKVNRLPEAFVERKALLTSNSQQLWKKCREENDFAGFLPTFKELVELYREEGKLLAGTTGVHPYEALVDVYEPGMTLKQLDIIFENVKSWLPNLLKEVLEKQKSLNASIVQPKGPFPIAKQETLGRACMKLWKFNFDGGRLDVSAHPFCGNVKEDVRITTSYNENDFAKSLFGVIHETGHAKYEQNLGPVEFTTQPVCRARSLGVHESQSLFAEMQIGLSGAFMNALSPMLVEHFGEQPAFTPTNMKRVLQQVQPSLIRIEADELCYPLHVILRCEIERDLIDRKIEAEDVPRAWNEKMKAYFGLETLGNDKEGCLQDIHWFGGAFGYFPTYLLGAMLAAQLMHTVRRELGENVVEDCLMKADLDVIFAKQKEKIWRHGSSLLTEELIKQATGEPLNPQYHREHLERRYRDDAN
Summary of the method: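 GST-fused recombinant TbMCP-1 was expressed in E. coli BL21 Codon Plus (DE3), purified on glutathione-agarose and desalted. The enzyme was pre-incubated with test compound (metal chlorides were tested from 1 µM to 1 mM). Activity was then read continuously at 340 nm with 200 µM furyl-acryloyl-Ala-Lys in 100 mM MOPS, pH 7.3, and reported as % residual activity.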

[1] = target: Trypanosoma brucei M32 metallocarboxypeptidase TbMCP-1, N-terminally GST-tagged recombinant enzyme (Trypanosoma brucei (Lister 427)); assay: SEC

Row | stoichiometry N [1] | Molecule | remaining activity at 5 µM (TbMCP-1) [%]
1 |  | N=C(N)NCCSC(CC(=O)O)C(=O)O (centres unmarked) [GEMSA] | 9.1 ± 1.2
2 | 2 | Trypanosoma brucei M32 metallocarboxypeptidase TbMCP-1, N-terminally GST-tagged recombinant enzyme | 
